Experimental data reported in PMC6774347 (European Journal of Organic Chemistry, 2019).
pEC50: −log10 of the molar value.

Assays:
[1] = test system: CEM leukemia cell line; experiment: Differential nuclear staining; type: cell-based, human; settings: 48 h; for Concentration inducing significant death in CEM cells: tested 100 µM to 0.5 µM; for CEM cell death (in words): at the prepared / highest soluble concentrations
Method in brief: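 Live-cell imaging differential nuclear staining with Hoechst 33342 (all nuclei) and propidium iodide (dead cells). DMSO stocks at highest soluble concentration were serially diluted and added to cells in complete medium (final 1 % v/v DMSO), 100 µM down to 0.5 µM. Read at 48 h in quadruplicate. Controls were untreated, 1 % DMSO and 1.62 mM H2O2. CC50 (50 % membrane-integrity loss versus untreated) was linearly interpolated between the two concentrations nearest 50 %.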

[2] = test system: TK+ VZV; experiment: Antiviral assay, plaque formation in HEL cells; type: cell-based, varicella-zoster virus (VZV); settings: Human alphaherpesvirus 3, HEL
[3] = Compound solubility in DMSO stock and in the biological assays; type: physicochemical; settings: for Compound crystallization in treated cells: CEM cells in complete media, 1 % v/v DMSO; for Solubility (in words): stock solutions at highest soluble concentration in DMSO
[4] = test system: TK– VZV; experiment: Antiviral assay, plaque formation in HEL cells; type: cell-based, varicella-zoster virus (VZV); settings: Human alphaherpesvirus 3, HEL
[5] = test system: CEM cells; experiment: Annexin V-FITC / propidium iodide apoptosis assay; type: cell-based, human; settings: 24 h, annexin-FITC and PI staining
[6] = test system: MDA-MB-231 (MB-231) triple-negative breast cancer cell line; experiment: Differential nuclear staining; type: cell-based; settings: Homo sapiens, MDA-MB-231, 72 h
Method in brief: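 MDA-MB-231 cells were stained with Hoechst 33342 and propidium iodide and imaged live. Serial dilutions from 100 µM (to 0.5 µM) in DMSO were added directly to cell-containing wells (final 1 % v/v DMSO). Read at 72 h in quadruplicate. Controls were untreated, 1 % DMSO and 1.62 mM H2O2. CC50 was linearly interpolated between the two concentrations flanking 50 % death relative to untreated cells.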

SMILES: COc1cc(OC)cc(-c2cn(-c3cc(=O)oc4ccc(Br)cc34)nn2)c1 [Compound 22, 6‐Bromo‐4‐(4‐(3,5‐dimethoxyphenyl)‐1H‐1,2,3‐triazol‐1‐yl)‐2H‐chromen‐2‐one]
- Concentration inducing significant death in CEM cells [1]: approximately 10 µM
- pEC50 [2]: 4.23

SMILES: COc1cc(-c2cn(-c3cc(=O)oc4ccc(C)cc34)nn2)cc(OC)c1OC [Compound 14, 6‐Methyl‐4‐(4‐(3,4,5‐trimethoxyphenyl)‐1H‐1,2,3‐triazol‐1‐yl)‐2H‐chromen‐2‐one]
- CEM cell death (in words) [1]: did not induce significant CEM cell death

SMILES: COc1ccc(-c2cn(-c3cc(=O)oc4ccc(Br)cc34)nn2)cc1 [Compound 23, 6‐Bromo‐4‐(4‐(4‐methoxyphenyl)‐1H‐1,2,3‐triazol‐1‐yl)‐2H‐chromen‐2‐one]
- Concentration inducing significant death in CEM cells [1]: approximately 10 µM

SMILES: COc1cccc(-c2cn(-c3cc(=O)oc4ccc(Br)cc34)nn2)c1 [Compound 24, 6‐Bromo‐4‐(4‐(3‐methoxyphenyl)‐1H‐1,2,3‐triazol‐1‐yl)‐2H‐chromen‐2‐one]
- Concentration inducing significant death in CEM cells [1]: approximately 10 µM

SMILES: COc1cc(-c2cn(-c3cc(=O)oc4c(Cl)cc(Cl)cc34)nn2)cc(OC)c1OC [Compound 17, 6,8‐Dichloro‐4‐(4‐(3,4,5‐trimethoxyphenyl)‐1H‐1,2,3‐triazol‐1‐yl)‐2H‐chromen‐2‐one]
- CEM cell death (in words) [1]: did not induce significant CEM cell death
- pEC50 [2]: 4.17

SMILES: COc1cc(-c2cn(-c3cc(=O)oc4ccccc34)nn2)cc(OC)c1OC [Compound 13, 4‐(4‐(3,4,5‐Trimethoxyphenyl)‐1H‐1,2,3‐triazol‐1‐yl)‐2H‐chromen‐2‐one]
- Compound crystallization in treated cells [3]: significant compound crystallization
- CEM cell death (in words) [1]: did not induce quantifiable CEM cell death

SMILES: COc1cc(-c2cn(-c3cc(=O)oc4cc(C)ccc34)nn2)cc(OC)c1OC [Compound 18, 7‐Methyl‐4‐(4‐(3,4,5‐trimethoxyphenyl)‐1H‐1,2,3‐triazol‐1‐yl)‐2H‐chromen‐2‐one]
- Compound crystallization in treated cells [3]: significant compound crystallization
- CEM cell death (in words) [1]: did not induce quantifiable CEM cell death

SMILES: COc1cc(-c2cn(-c3cc(=O)oc4ccc(Cl)cc34)nn2)cc(OC)c1OC [Compound 15, 6‐Chloro‐4‐(4‐(3,4,5‐trimethoxyphenyl)‐1H‐1,2,3‐triazol‐1‐yl)‐2H‐chromen‐2‐one]
- Solubility (in words) [3]: one of the least soluble compounds in the series
- CEM cell death (in words) [1]: demonstrated cytotoxicity at its highest soluble concentration

SMILES: COc1cc(-c2cn(-c3ccccc3)nn2)cc(OC)c1OC [Compound 20, 1‐Phenyl‐4‐(3,4,5‐trimethoxyphenyl)‐1H‐1,2,3‐triazole]
- pEC50 [4]: 4.41
- Solubility (in words) [3]: the most readily soluble of the compounds
- Mode of cell death (apoptosis vs necrosis) [5]: preferentially induces cell death via apoptosis
- pEC50 [2]: 4.40
- CC50 [6]: 55.4 µM

SMILES: COc1ccc2c(-n3cc(-c4cc(OC)c(OC)c(OC)c4)nn3)cc(=O)oc2c1 [Compound 19, 7‐Methoxy‐4‐(4‐(3,4,5‐trimethoxyphenyl)‐1H‐1,2,3‐triazol‐1‐yl)‐2H‐chromen‐2‐one]
- Compound crystallization in treated cells [3]: significant compound crystallization
- CEM cell death (in words) [1]: did not induce quantifiable CEM cell death

SMILES: COc1cc(-c2cn(-c3cc(=O)oc4ccc(Br)cc34)nn2)cc(OC)c1OC [Compound 16, 6‐Bromo‐4‐(4‐(3,4,5‐trimethoxyphenyl)‐1H‐1,2,3‐triazol‐1‐yl)‐2H‐chromen‐2‐one]
- Solubility (in words) [3]: relatively soluble
- CEM cell death (in words) [1]: did not induce significant CEM cell death
